According to ChEMBL document CHEMBL1777729, “Structure-based lead identification of ATP-competitive MK2 inhibitors” (Bioorg Med Chem Lett, 2011):
In brackets after ≈: the same amount, converted by molar mass.

Key:
[1] = target: MAP kinase-activated protein kinase 2 (Homo sapiens, UniProt P49137); test: Inhibition of MK2 pretreated for 30 mins before substrate addition measured after 2 hrs by IMAP assay
THP-1 [2] = test: Antiinflammatory activity in human THP1 cells assessed as inhibition of LPS-induced TNFalpha production treated 30 mins before LPS challenge measured after 4 hrs by ELISA; assay type: functional, cell-based
Summary of the method: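 THP1 cells seeded at 1.5 × 10^5 per well in DMEM F12 and rested ≥18 h at 37 °C, 5–7% CO2, humidified. Compounds added in DMSO (0.1% final) for 30 min, then LPS added. After 4 h at 37 °C, TNFα in the culture medium was quantified by ELISA. EC50 from duplicates per dilution.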

[3] = Kinetic solubility of the compound at pH 7.4; assay type: physicochemical; conditions: buffer
[4] = Half life in human liver microsomes; assay type: ADME, Microsome
[5] = Half life in rat liver microsomes; assay type: ADME, Microsome
[6] = Plasma protein binding in plasma; assay type: ADME, cell-free; conditions: read-out: PPB (converted)
PBMC = test: Antiinflammatory activity in human PBMC cells assessed as inhibition of LPS-induced TNFalpha production treated 30 mins before LPS challenge measured after 4 hrs by ELISA; assay type: functional, cell-based
[7] = AUC in rat at 10 umol/kg, po; assay type: ADME, organism-based; conditions: plasma
Summary of the method: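 Rat PK after oral dosing at 10 µmol/kg; exposure expressed as AUC.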

[8] = AUC in rat at 4 umol/kg, iv; assay type: ADME, organism-based; conditions: plasma
[9] = AUC in rat at 10 umol/kg, sc; assay type: ADME, organism-based; conditions: plasma
Summary of the method: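 Rat PK after subcutaneous dosing at 10 µmol/kg; exposure expressed as AUC.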

Rattus norvegicus [10] = test: Antiinflammatory activity in sc dosed rat assessed as inhibition of LPS-induced TNFalpha production in serum administered 1 hr before LPS challenge measured after 1.5 hrs by ELISA
Rattus norvegicus [11] = test: Antiinflammatory activity in rat assessed as inhibition of LPS-induced TNFalpha production in serum at 30 mg/kg, sc administered 1 hr before LPS challenge measured after 1.5 hrs by ELISA
Rattus norvegicus [12] = test: Antiinflammatory activity in rat assessed as inhibition of LPS-induced TNFalpha production in serum at 10 mg/kg, sc administered 1 hr before LPS challenge measured after 1.5 hrs by ELISA
Rattus norvegicus [13] = test: Antiinflammatory activity in rat assessed as inhibition of LPS-induced TNFalpha production in serum at 12.5 mg/kg, iv administered 1 hr before LPS challenge measured after 1.5 hrs by ELISA
THP-1 [14] = test: Antiinflammatory activity in human THP1 cells assessed as inhibition of LPS-induced TNFalpha production at 10 uM treated 30 mins before LPS challenge measured after 4 hrs by ELISA; assay type: functional
[15] = Permeability of the compound by PAMPA; assay type: ADME; conditions: read-out: permeability
[16] = Permeability across human Caco2 cells; assay type: ADME, cell-based; conditions: Caco-2, read-out: permeability

Chain of MAP kinase-activated protein kinase 2 (P49137 whole entry): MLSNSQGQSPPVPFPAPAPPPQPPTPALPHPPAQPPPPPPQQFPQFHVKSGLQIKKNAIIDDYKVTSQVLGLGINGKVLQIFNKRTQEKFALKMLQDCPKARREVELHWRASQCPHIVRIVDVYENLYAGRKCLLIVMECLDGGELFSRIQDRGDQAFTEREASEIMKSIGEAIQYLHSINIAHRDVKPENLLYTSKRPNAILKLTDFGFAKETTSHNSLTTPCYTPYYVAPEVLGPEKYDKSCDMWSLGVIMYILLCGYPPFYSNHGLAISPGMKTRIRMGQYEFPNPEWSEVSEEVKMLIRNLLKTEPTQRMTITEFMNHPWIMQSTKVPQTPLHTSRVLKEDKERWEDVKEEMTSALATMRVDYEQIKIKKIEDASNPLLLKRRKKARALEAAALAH

EC50 [1] [µM]	solubility kinetic [3] [µg/mL]	half-life [4] [min]	half-life [5] [min]	fraction unbound [6]	Compound	inhibition at 10 µM (THP-1 [14]) [%]	further results
0.151	–	–	–	–	NCC1CNC(=O)c2cc(-c3ccnc(-c4cnc5ccccc5c4)c3)nn21 (configuration not stated)	–	–
–	37 (≈ 91.7 µM)	91	> 120	0.03	O=C1NCC2(CCNCC2)c2[nH]c(-c3ccnc(-c4ccc5c(c4)OCO5)n3)cc21	–	EC50 (THP-1 [2]): 0.98 µM; EC50 (PBMC): 0.26 µM; AUC [7]: 0.016 µM·h; AUC [8]: 1.26 µM·h; AUC [9]: 2.71 µM·h; inhibition (Rattus norvegicus [10]): Dose-dependent effect; inhibition in vivo at 30 mg/kg (Rattus norvegicus [11]): 85%; inhibition in vivo at 10 mg/kg (Rattus norvegicus [12]): 54%; inhibition in vivo at 12.5 mg/kg (Rattus norvegicus [13]): 92%
0.006	23 (≈ 56 µM)	–	–	–	O=C1NCC2(CCNCC2)c2[nH]c(-c3ccnc(-c4cnc5ccccc5c4)n3)cc21	–	–
0.028	33 (≈ 91.8 µM)	–	–	–	NCCn1nc(-c2ccnc(-c3cnc4ccccc4c3)c2)cc1C(=O)O	7	–
–	–	35	40	0.003	O=C1NCCc2[nH]c(-c3ccnc(-c4cnc5ccccc5c4)c3)cc21	38	Papp [15]: 0.6 ×10⁻⁶ cm/s; Papp [16]: 0.5 ×10⁻⁶ cm/s
0.234	–	–	–	–	O=C1NCC2(CCCC2)c2[nH]c(-c3ccnc(-c4cnc5ccccc5c4)n3)cc21	50	–
